Results taken from ChEMBL document CHEMBL3399928, “Design and synthesis of novel 2-(indol-5-yl)thiazole derivatives as xanthine oxidase inhibitors” (Bioorg Med Chem Lett, 2015).

What was measured:
[1] = Inhibition of butter milk Xanthine oxidase using xanthine as substrate preincubated for 3 mins by spectrophotometry
How it was run: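 Buttermilk xanthine oxidase at 0.05 U/mL in 50 mM phosphate buffer with test compound; reaction started with 200 µM xanthine stock. Uric acid formation read at 293 nm, with linear Vmax over 5 min taken as initial velocity. Inhibition was calculated against the uninhibited rate, and IC50 was taken as the concentration giving 50% inhibition.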

[2] = Half life in rat liver microsomes; type: ADME
[3] = system: Rattus norvegicus; experiment: Inhibition of uric acid production in Sprague-Dawley rat at 10 mg/kg, po measured 1 hr post dose; type: functional
How it was run: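 Male SD rats (about 200 g) received potassium oxonate 300 mg/kg i.p. in 0.8% carboxymethylcellulose. One hour later, compound at 10 mg/kg in PEG400/ethanol (2:1) was given orally, and blood was sampled 1 h after dosing. Plasma uric acid was scaled with the normal group as 100% and the oxonate control as 0% inhibition. ANOVA with Dunnett's post-test was used.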

[4] = Cmax in Sprague-Dawley rat at 10 mg/kg, po; type: ADME, organism-based; set-up: dose 10 mg/kg, route oral; conditions: in vivo
How it was run: (§1)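 Single oral dose of 10 mg/kg in Sprague-Dawley rats; plasma followed over 24 h; Cmax, Tmax, AUC, half-life and bioavailability derived from the plasma profile; n = 3.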

[5] = AUC (0 to last) in Sprague-Dawley rat at 10 mg/kg, po; type: ADME, organism-based; set-up: time 0 - last, dose 10 mg/kg, route oral; conditions: plasma; how it was run: as §1
[6] = Cytotoxicity against primary rat hepatocytes; type: cell-based, Hepatocyte
[7] = system: Plasma; experiment: Plasma concentration in Sprague-Dawley rat at 10 mg/kg, po; type: ADME, organism-based; set-up: dose 10 mg/kg, route oral; conditions: in vivo
How it was run: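 Oral dose of 10 mg/kg in Sprague-Dawley rats; plasma concentration measured 1 h after administration.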

[8] = AUC (0 to last) in Sprague-Dawley rat at 2 mg/kg, iv; type: ADME, organism-based; set-up: dose 2 mg/kg, route intravenous, time 0 - last; conditions: plasma
How it was run: (§2)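 Single intravenous dose of 2 mg/kg in Sprague-Dawley rats; AUC, half-life, clearance and Vd derived from the plasma profile; n = 3.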

[9] = AUC (0 to infinity) in Sprague-Dawley rat at 2 mg/kg, iv; type: ADME, organism-based; set-up: time infinity, dose 2 mg/kg, route intravenous; conditions: plasma; how it was run: as §2
[10] = Half life in Sprague-Dawley rat at 2 mg/kg, iv; type: ADME, organism-based; set-up: dose 2 mg/kg, route intravenous; conditions: in vivo; how it was run: as §2
[11] = Clearance in Sprague-Dawley rat at 2 mg/kg, iv; type: ADME, organism-based; set-up: dose 2 mg/kg, route intravenous; conditions: in vivo; how it was run: as §2
[12] = Volume of distribution in Sprague-Dawley rat at 2 mg/kg, iv; type: ADME, organism-based; set-up: dose 2 mg/kg, route intravenous; conditions: in vivo; how it was run: as §2
[13] = AUC (0 to infinity) in Sprague-Dawley rat at 10 mg/kg, po; type: ADME, organism-based; set-up: time infinity, dose 10 mg/kg, route oral; conditions: plasma; how it was run: as §1
[14] = Tmax in Sprague-Dawley rat at 10 mg/kg, po; type: ADME, organism-based; set-up: dose 10 mg/kg, route oral; conditions: in vivo; how it was run: as §1
[15] = Half life in Sprague-Dawley rat at 10 mg/kg, po; type: ADME, organism-based; set-up: dose 10 mg/kg, route oral; conditions: in vivo; how it was run: as §1
[16] = Oral bioavailability in Sprague-Dawley rat at 10 mg/kg; type: ADME, organism-based; conditions: in vivo; how it was run: as §1

Row | SMILES | IC50 [1] [nM] | half-life [2] [h] | inhibition in vivo at 10 mg/kg [3] [%] | also measured
1 | COCC(C)n1cc(C#N)c2cc(-c3nc(C)c(C(=O)O)s3)ccc21 (configuration not stated) | 9 | – | 14.1 | –
2 | Cc1nc(-c2ccc3c(c2)c(C#N)cn3Cc2ccc(F)cc2F)sc1C(=O)O | 8.6 | – | 16 | –
3 | CC(=O)NCCn1cc(C#N)c2cc(-c3nc(C)c(C(=O)O)s3)ccc21 | 5.6 | – | 0 | Cp [7]: < 20 ng/mL
4 | Cc1nc(-c2ccc3c(c2)c(C#N)cn3C(C)CO)sc1C(=O)O (configuration not stated) | 3 | – | 8.5 | –
5 | Cc1nc(-c2ccc3c(c2)c(C#N)cn3CCNS(C)(=O)=O)sc1C(=O)O | 6 | – | 0 | –
6 | Cc1nc(-c2ccc3c(c2)c(C#N)cn3CCS(C)(=O)=O)sc1C(=O)O | 12.3 | – | 0 | Cp [7]: < 20 ng/mL
7 | COc1nc(-c2ccc3c(c2)c(C#N)cn3C(C)C)sc1C(=O)O | 90 | – | – | –
8 | CC(C)n1cc(C#N)c2cc(-c3nc(C(F)(F)F)c(C(=O)O)s3)ccc21 | 895 | – | – | –
9 | Cc1nc(-c2ccc3c(c2)c(C#N)cn3Cc2ccccc2)sc1C(=O)O | 3.9 | – | 10 | –
10 | CC(C)n1cc(C#N)c2cc(-c3ncc(C(=O)O)s3)ccc21 | 4.4 | – | – | Cmax [4]: 940 ng/mL; AUC(0-t) [5]: 5390 ng·h/mL
11 | COCCn1cc([N+](=O)[O-])c2cc(-c3nc(C)c(C(=O)O)s3)ccc21 | 12 | – | – | –

The next lines start with results.

Row | IC50 [1] [nM] | half-life [2] [h] | SMILES | inhibition in vivo at 10 mg/kg [3] [%] | also measured
12 | 16 | 0.11 | Cc1nc(-c2ccc3c(c2)c(Cl)c(C)n3CC(C)C)sc1C(=O)O | – | –
13 | 10.7 | – | Cc1nc(-c2ccc3c(c2)c(C#N)c(C)n3C(C)C)sc1C(=O)O | 8.6 | –
14 | 3.1 | 2.9 | Cc1nc(-c2ccc(OCC(C)C)c(C#N)c2)sc1C(=O)O [FEBUXOSTAT] | – | Cmax [4]: 16400 ng/mL; AUC(0-t) [5]: 61500 ng·h/mL
15 | 110 | 0.458 | Cc1nc(-c2ccc3c(ccn3CC(C)C)c2)sc1C(=O)O | – | –
16 | 5.5 | 1.76 | Cc1nc(-c2ccc3c(c2)c(C#N)cn3CC(C)C)sc1C(=O)O | – | CC50 [6]: 82000 nM
17 | 4.9 | – | Cc1nc(-c2ccc3c(c2)c(C#N)cn3C(C)CF)sc1C(=O)O (configuration not stated) | 22.3 | –
18 | 4.2 | 1.32 | Cc1nc(-c2ccc3c(c2)c([N+](=O)[O-])cn3C(C)C)sc1C(=O)O | – | –
19 | 5.7 | 0.103 | Cc1nc(-c2ccc3c(c2)c(Cl)cn3CC(C)C)sc1C(=O)O | – | –
20 | 3.5 | – | Cc1nc(-c2ccc3c(c2)c(C#N)cn3C(C)C)sc1C(=O)O | 60 | AUC(0-t) [8]: 12400 ng·h/mL; AUC(0-inf) [9]: 12500 ng·h/mL; half-life [10]: 4.37 h; clearance [11]: 2.69 mL/min/kg; Vd [12]: 0.635 L/kg; Cmax [4]: 3980 ng/mL; AUC(0-t) [5]: 47300 ng·h/mL; CC50 [6]: 200000 nM; AUC(0-inf) [13]: 52900 ng·h/mL; Tmax [14]: 6 h; half-life [15]: 7.95 h; bioavailability [16]: 84.3%
21 | 7.3 | 1.6 | Cc1nc(-c2ccc3c(c2)c(Cl)cn3C(C)C)sc1C(=O)O | – | –
